Active and inactive are the calls of the source.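 The calls were made as follows: active = response above about half the acetylcholine maximum when tested at 10 µM with a low acetylcholine dose; inactive = response below half the acetylcholine maximum.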
What follows are compounds tested against Muscarinic acetylcholine receptor M1 (Rattus norvegicus) (UniProt P08482) (assay: enhancement of submaximal ACh response at M1 – ACh EC20, CHO cells (AID 2626)). Conditions: CHO rM1 cells, calcium response with ACh EC20; at 10 µM; active compounds read high.
Sequence of Muscarinic acetylcholine receptor M1 (Rattus norvegicus) (P08482 whole entry, looked up): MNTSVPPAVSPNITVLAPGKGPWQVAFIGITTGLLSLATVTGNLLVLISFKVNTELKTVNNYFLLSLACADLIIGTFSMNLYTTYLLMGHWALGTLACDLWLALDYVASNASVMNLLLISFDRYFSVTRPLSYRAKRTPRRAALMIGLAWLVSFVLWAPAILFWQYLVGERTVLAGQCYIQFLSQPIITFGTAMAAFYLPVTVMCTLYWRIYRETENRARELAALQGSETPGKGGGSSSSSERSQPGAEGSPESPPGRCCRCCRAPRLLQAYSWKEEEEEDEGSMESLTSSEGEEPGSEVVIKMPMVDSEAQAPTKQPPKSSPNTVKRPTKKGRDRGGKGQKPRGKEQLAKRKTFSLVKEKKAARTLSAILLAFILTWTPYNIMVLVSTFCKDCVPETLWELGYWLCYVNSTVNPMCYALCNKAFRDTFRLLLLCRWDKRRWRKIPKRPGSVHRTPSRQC
Method in brief: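 material = CHO cells expressing rat M1 muscarinic acetylcholine receptor | compound dosing = single fixed 10 µM compound concentration | also added = acetylcholine at submaximal, roughly EC20 concentration | read-out basis = potentiation of the EC20 acetylcholine response by compound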

SMILES | % of ACh max response (PAM)
COc1ccccc1Cn1cc(S(=O)(=O)CC(=O)Nc2cc(C)on2)c2ccccc21 | 30.6% (inactive)
Cc1cc(NC(=O)CS(=O)(=O)c2cn(Cc3ccc(F)c(Br)c3)c3ccccc23)no1 | 24% (inactive)
Cc1cc(NC(=O)CS(=O)(=O)c2cn(Cc3cccc(-c4cnn(CC(C)C)c4)c3)c3ccccc23)no1 | 24.4% (inactive)
O=C(O)CS(=O)(=O)c1cn(Cc2cc(Br)ccc2F)c2ccccc12 | 18.1% (inactive)
Cc1cc(NC(=O)CS(=O)(=O)c2cn(Cc3ccc(Br)cc3F)c3ccccc23)no1 | 27.7% (inactive)
Cc1cc(NC(=O)CS(=O)(=O)c2cn(Cc3cccc(C#N)c3)c3ccccc23)no1 | 52.7%
Cc1cc(NC(=O)CS(=O)(=O)c2cn(Cc3ccc(C(F)(F)F)cc3)c3ccccc23)no1 | 30.4% (inactive)
Cc1cc(NC(=O)CS(=O)(=O)c2cn(Cc3cc(Br)cc(Br)c3)c3ccccc23)no1 | 12.7% (inactive)
Cc1cc(NC(=O)CS(=O)(=O)c2cn(Cc3ccc(Cl)cc3)c3ccccc23)no1 | 30.8% (inactive)
Cc1cc(NC(=O)CSc2cn(Cc3ccccc3Cl)c3ccccc23)no1 | 26.7% (inactive)
Cc1cc(NC(=O)CS(=O)(=O)c2c[nH]c3ccccc23)no1 | 29% (inactive)
Cc1cc(NC(=O)C(Cc2ccc(OC(F)(F)F)cc2)S(=O)(=O)c2cn(Cc3ccc(OC(F)(F)F)cc3)c3ccccc23)no1 (stereo not drawn) | 28.7% (inactive)
Cc1cc(NC(=O)CSc2cn(Cc3cccc(Br)c3)c3ccccc23)no1 | 26.9% (inactive)
Cc1cc(NC(=O)CS(=O)(=O)c2cn(Cc3ccccc3F)c3ccccc23)no1 | 52.9%
Cc1cc(NC(=O)CS(=O)c2cn(Cc3cccc(Cl)c3)c3ccccc23)no1 (stereo not drawn) | 72.4%
Cc1cc(NC(=O)CS(=O)(=O)c2cn(Cc3ccc(F)nc3)c3ccccc23)no1 | 41.2% (inactive)
Cc1cc(NC(=O)CS(=O)(=O)c2cn(Cc3cccc(-c4ccc(N5CCNCC5)nc4)c3)c3ccccc23)no1 | 43.6% (inactive)
COc1ccc(Cn2cc(S(=O)(=O)CC(=O)Nc3cc(C)on3)c3ccccc32)cc1 | 54.8%
Cc1cc(NC(=O)C(C)S(=O)(=O)c2cn(Cc3cc(Br)ccc3F)c3ccccc23)no1 (stereo not drawn) | 19.7% (inactive)
Cc1cc(NC(=O)C(Cc2cccc(Cl)c2)S(=O)(=O)c2cn(Cc3cccc(Cl)c3)c3ccccc23)no1 (stereo not drawn) | 42.1% (inactive)
O=C(CS(=O)(=O)c1cn(Cc2cc(Br)ccc2F)c2ccccc12)Nc1ccccc1 | 13.9% (inactive)

The next lines start with the values.

% of ACh max response (PAM) | SMILES
44.5% (inactive) | Cc1cc(NC(=O)C(Cc2ccccc2F)S(=O)(=O)c2cn(Cc3ccccc3F)c3ccccc23)no1 (stereo not drawn)
35.8% (inactive) | Cc1cc(NC(=O)CS(=O)(=O)c2cn(Cc3ccc4c(c3)OCO4)c3ccccc23)no1
28.8% (inactive) | Cc1cc(NC(=O)CSc2c[nH]c3ccccc23)no1
17.7% (inactive) | Cc1cc(NC(=O)C(C)S(=O)(=O)c2cn(Cc3cc(Br)cc(Br)c3)c3ccccc23)no1 (stereo not drawn)
18.5% (inactive) | Cc1cc(NC(=O)CS(=O)(=O)c2cn(Cc3cccc(-c4ccc(N5CCOCC5)nc4)c3)c3ccccc23)no1
38.5% (inactive) | Cc1cc(NC(=O)C(Cc2ccc(F)cc2F)S(=O)(=O)c2cn(Cc3ccc(F)cc3F)c3ccccc23)no1 (stereo not drawn)
7.5% (inactive) | COC(=O)CS(=O)(=O)c1cn(Cc2cc(Br)ccc2F)c2ccccc12
33.3% (inactive) | Cc1cc(NC(=O)CS(=O)(=O)c2cn(Cc3cccc(-c4ccc(N5CCCC5)nc4)c3)c3ccccc23)no1
51.6% | Cc1cc(NC(=O)CS(=O)(=O)c2cn(Cc3ccc(F)cc3F)c3ccccc23)no1
26.4% (inactive) | Cc1cc(NC(=O)CS(=O)(=O)c2cn(Cc3cccc(-c4ccc(Cl)nc4)c3)c3ccccc23)no1
28.7% (inactive) | Cc1cc(NC(=O)CS(=O)(=O)c2cn(Cc3ccc(OC(F)(F)F)cc3)c3ccccc23)no1
26.3% (inactive) | CS(=O)(=O)c1cn(Cc2ccccc2Cl)c2ccccc12
